pIC50: −log10 of the molar value. The source made the active and inactive calls. The rule behind the calls is not given here.
Assays:
[1] = Stability in human liver microsomes assessed as parent compound remaining at 50 uM preincubated for 5 to 7 mins followed by NADPH addition and measured 10 mins post-dose by LC-MS/MS; type: ADME, Microsome; settings: read-out: Stability
[2] = molecular target: Voltage-gated inwardly rectifying potassium channel KCNH2 (Homo sapiens, UniProt Q12809); assay: Inhibition of human ERG expressed in HEK293 cells by flux assay
Chain of Voltage-gated inwardly rectifying potassium channel KCNH2 (Q12809 whole entry): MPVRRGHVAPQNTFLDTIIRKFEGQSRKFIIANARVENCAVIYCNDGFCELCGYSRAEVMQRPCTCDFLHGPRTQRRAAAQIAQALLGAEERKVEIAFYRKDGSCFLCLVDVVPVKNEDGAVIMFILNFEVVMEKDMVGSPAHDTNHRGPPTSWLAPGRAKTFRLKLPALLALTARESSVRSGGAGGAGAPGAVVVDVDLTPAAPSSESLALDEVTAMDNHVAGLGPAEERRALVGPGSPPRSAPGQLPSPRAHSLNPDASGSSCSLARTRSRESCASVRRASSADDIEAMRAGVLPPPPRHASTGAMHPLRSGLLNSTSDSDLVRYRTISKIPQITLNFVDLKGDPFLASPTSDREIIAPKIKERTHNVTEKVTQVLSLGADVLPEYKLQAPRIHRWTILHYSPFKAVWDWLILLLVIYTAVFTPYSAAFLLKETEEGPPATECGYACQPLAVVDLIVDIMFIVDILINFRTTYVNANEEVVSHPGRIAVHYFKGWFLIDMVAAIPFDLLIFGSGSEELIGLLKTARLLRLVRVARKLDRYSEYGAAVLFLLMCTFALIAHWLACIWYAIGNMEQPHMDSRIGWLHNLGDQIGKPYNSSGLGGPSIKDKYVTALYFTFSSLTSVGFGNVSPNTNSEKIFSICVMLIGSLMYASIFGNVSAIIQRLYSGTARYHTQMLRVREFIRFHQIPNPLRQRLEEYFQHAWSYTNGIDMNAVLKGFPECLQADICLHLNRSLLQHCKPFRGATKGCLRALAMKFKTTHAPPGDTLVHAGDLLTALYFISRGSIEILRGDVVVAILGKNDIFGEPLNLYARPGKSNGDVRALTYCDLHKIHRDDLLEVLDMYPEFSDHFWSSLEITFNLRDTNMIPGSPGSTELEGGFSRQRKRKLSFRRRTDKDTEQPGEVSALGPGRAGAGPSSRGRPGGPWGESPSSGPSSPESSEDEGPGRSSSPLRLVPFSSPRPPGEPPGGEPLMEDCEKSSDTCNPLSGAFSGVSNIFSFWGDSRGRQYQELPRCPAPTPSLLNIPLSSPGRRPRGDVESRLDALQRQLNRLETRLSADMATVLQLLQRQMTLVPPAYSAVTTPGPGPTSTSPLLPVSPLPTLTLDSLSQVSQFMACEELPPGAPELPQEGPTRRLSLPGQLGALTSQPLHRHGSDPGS

[3] = molecular target: T1, Cholesteryl ester transfer protein (Homo sapiens, UniProt P11597); assay: Inhibition of CETP in human whole plasma assessed as reduction in [3H]-CE/HDL transfer incubated for 2.5 hrs by topcount scintillation counting assay; type: cell-free
T1 sequence (P11597 whole entry): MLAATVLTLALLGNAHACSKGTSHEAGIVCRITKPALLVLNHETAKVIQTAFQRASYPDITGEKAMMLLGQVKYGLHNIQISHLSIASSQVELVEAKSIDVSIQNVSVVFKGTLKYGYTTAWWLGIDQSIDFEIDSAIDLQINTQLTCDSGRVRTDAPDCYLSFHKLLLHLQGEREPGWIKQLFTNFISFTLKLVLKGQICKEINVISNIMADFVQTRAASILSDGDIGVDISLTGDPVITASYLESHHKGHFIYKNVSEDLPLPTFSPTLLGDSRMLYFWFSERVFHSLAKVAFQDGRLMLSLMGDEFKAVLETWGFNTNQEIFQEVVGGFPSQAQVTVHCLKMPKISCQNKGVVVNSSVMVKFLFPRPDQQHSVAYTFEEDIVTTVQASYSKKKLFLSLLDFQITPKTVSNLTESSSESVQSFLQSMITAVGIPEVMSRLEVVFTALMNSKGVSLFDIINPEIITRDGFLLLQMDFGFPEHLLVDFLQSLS
In short: (§1)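 CETP activity was measured by scintillation proximity assay and by human whole plasma assay. Each was run in duplicate at six concentrations, and the mean values were used to calculate IC50.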

[4] = molecular target: T1, Cholesteryl ester transfer protein; assay: Inhibition of human recombinant CETP assessed as reduction in [3H]CE/HDL transfer incubated for 4 hrs by scintillation proximity assay; in short: as §1
[5] = Stability in mouse liver microsomes assessed as parent compound remaining at 50 uM preincubated for 5 to 7 mins followed by NADPH addition and measured 10 mins post-dose by LC-MS/MS; type: ADME, Microsome; settings: read-out: Stability
[6] = Half life in Sprague-Dawley rat at 1 mg/kg, iv or 10 mg/kg, po administered via gavage measured upto 24 hrs by LC-MS/MS; type: ADME, organism-based; settings: in vivo
In short: (§2)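 Single IV and oral doses: rat 1 mg/kg IV and 10 mg/kg PO; mouse 5 mg/kg IV and 10 mg/kg PO; monkey 1 mg/kg IV and 5 mg/kg PO. IV vehicle was 10% Cremophor/10% EtOH/80% H2O for rodents and 70% PEG-400/10% EtOH/20% H2O for monkey. Oral vehicle was 15% Miglyol 812/30% Capmul MCM/15% Triacetin/40% Cremophor RH40, or the Cremophor vehicle for rat. Vss, Cl, t1/2 and %F were derived.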

[7] = Volume of distribution at steady state in Sprague-Dawley rat at 1 mg/kg, iv or 10 mg/kg, po administered via gavage measured upto 24 hrs by LC-MS/MS; type: ADME, organism-based; settings: in vivo, read-out: Vdss; in short: as §2
Mus musculus [8] = assay: In vivo inhibition of CETP in hCETP/apoB-100 dual transgenic mouse assessed as reduction in [3H]-CE transfer at 1 mg/kg, po administered via gavage measured after 2 to 8 hrs by radioactivity based assay; type: functional, organism-based
[9] = Oral bioavailability in Sprague-Dawley rat at 10 mg/kg administered via gavage measured upto 24 hrs by LC-MS/MS; type: ADME, organism-based; settings: in vivo; in short: as §2
[10] = molecular target: T2, Cholesteryl ester transfer protein (Homo sapiens) (UniProt P11597); assay: Potency index, ratio of torcetrapib IC50 to test compound IC50 for inhibition of CETP in human whole plasma; type: cell-free
T2 sequence (whole entry): T1 sequence (P11597 whole entry)

[11] = Clearance in Sprague-Dawley rat at 1 mg/kg, iv or 10 mg/kg, po administered via gavage measured upto 24 hrs by LC-MS/MS; type: ADME, organism-based; settings: in vivo; in short: as §2
CYP11B2 = assay: Upregulation of CYP11B2 gene expression in human NCI-H295R cells at 0.1 uM measured after 24 hrs relative to control; type: ADME, cell-based; settings: read-out: FC
In short: (§3)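 H295R cells were incubated for 24 h with test agent at 10 μM or angiotensin-II at 0.1 μM. CYP11B1 and CYP11B2 mRNA levels were measured and expressed as fold of control.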

CYP11B1 = assay: Upregulation of CYP11B1 gene expression in human NCI-H295R cells at 0.1 uM measured after 24 hrs relative to control; type: ADME, cell-based; settings: read-out: FC; in short: as §3
Mus musculus [12] = assay: In vivo inhibition of CETP in hCETP/apoB-100 dual transgenic mouse assessed as reduction in [3H]-CE transfer at 10 mg/kg, po administered via gavage measured after 2 to 8 hrs by radioactivity based assay; type: functional, organism-based

| remaining at 10 min, 50 µM [1] [%] | pIC50 [3] | pIC50 [4] | remaining at 10 min, 50 µM [5] [%] | Compound | pIC50 [2] | other results |
| --- | --- | --- | --- | --- | --- | --- |
| 100 | 6.37 | 7.96 | 72 | NC(C(=O)N[C@](Cc1ccccc1)(c1ccc(F)cc1)c1cc(F)cc(C(F)(F)F)c1)C(O)(C(F)(F)F)C(F)(F)F (stereo partly specified) | < 4.10 | – |
| 100 | 5.23 | 7.28 | 100 | NC(C(=O)N[C@@](Cc1ccccc1)(c1cc(F)cc(OC(F)(F)C(F)F)c1)c1ccc(Cl)cn1)C(O)(C(F)(F)F)C(F)(F)F (stereo in doubt; 9a) | < 4.10 | – |
| 2 | 6.57 | 8.22 | 16 | CC(C)Oc1cc([C@@](Cc2ccccc2)(NC(=O)C(N)C(O)C(F)(F)F)c2cc(F)cc(OC(F)(F)C(F)F)c2)ccc1F (stereo partly specified) | – | – |
| 95 | 7.25 | 8.52 | 90 | CC(C)Oc1cc([C@@](Cc2ccccc2)(NC(=O)C(N)C(O)(C(F)(F)F)C(F)(F)F)c2cc(F)cc(OC(F)(F)C(F)F)c2)ccc1F (stereo partly specified) | 4.36 | half-life [6]: 1.9 h; Vd [7]: 0.5 L/kg; inhibition (Mus musculus [8]): Active; bioavailability [9]: 12%; Ratio IC50 [10]: 2; clearance [11]: 5.4 mL/min/kg |
| 92 | 5.42 | 6.92 | 91 | O=C(CC(O)(C(F)(F)F)C(F)(F)F)N[C@@](Cc1ccccc1)(c1cc(F)cc(C(F)(F)F)c1)c1ccc(Cl)cn1 | 4.66 | – |
| 100 | 6.85 | 8.30 | 100 | CC(C)(C)Oc1cc([C@@](Cc2ccccc2)(NC(=O)C(N)C(O)(C(F)(F)F)C(F)(F)F)c2cc(F)cc(OC(F)(F)C(F)F)c2)ccc1F (stereo partly specified) | – | – |
| 62 | 5.21 | 6.85 | 87 | CNC(C(=O)N[C@](Cc1ccccc1)(c1ccc(F)cc1)c1cc(F)cc(C(F)(F)F)c1)C(O)(C(F)(F)F)C(F)(F)F (stereo partly specified) | 4.89 | – |
| 71 | 5.15 | 6.64 | 54 | CC(C)NC(C(=O)N[C@](Cc1ccccc1)(c1ccc(F)cc1)c1cc(F)cc(C(F)(F)F)c1)C(O)(C(F)(F)F)C(F)(F)F (stereo partly specified) | 4.20 | – |
| – | 5.85 | 7.46 | – | O=C(N[C@@](Cc1ccccc1)(c1cc(F)cc(C(F)(F)F)c1)c1ccc(Cl)cn1)C(O)C(O)(C(F)(F)F)C(F)(F)F (stereo partly specified) | – | – |
| – | 6.03 | 7.10 | – | NC(C(=O)N[C@@](Cc1ccccc1)(c1cc(F)cc(OC(F)(F)C(F)F)c1)c1ccc(Cl)cn1)C(O)(C(F)(F)F)C(F)(F)F (stereo in doubt; 9b) | – | pIC50 ([2]; hek293): < 4.10 |
| 81 | 6.70 | 7.59 | 68 | CC(C)Oc1cc([C@@](Cc2ccccc2)(NCC(N)C(O)(C(F)(F)F)C(F)(F)F)c2cc(F)cc(OC(F)(F)C(F)F)c2)ccc1F (stereo partly specified) | < 4.10 | – |
| – | – | – | – | CC[C@H](C)[C@H](NC(=O)[C@H](Cc1ccc(O)cc1)NC(=O)[C@@H](NC(=O)[C@H](CCCNC(=N)N)NC(=O)[C@@H](N)CC(=O)O)C(C)C)C(=O)N[C@@H](Cc1cnc[nH]1)C(=O)N1CCC[C@H]1C(=O)N[C@@H](Cc1ccccc1)C(=O)O [ANGIOTENSIN II] | – | fold induction at 24 h, 0.1 µM (CYP11B2): 4; fold induction at 24 h, 0.1 µM (CYP11B1): 4 |
| 89 | 7.08 | 9.00 | 100 | CC(C)Oc1cc([C@@](Cc2ccccc2)(NC(=O)C(O)C(O)(C(F)(F)F)C(F)(F)F)c2cc(F)cc(OC(F)(F)C(F)F)c2)ccc1F (stereo partly specified) | – | – |
| 100 | 7.24 | 8.30 | 100 | CC(C)Oc1cc([C@@](Cc2ccccc2)(NCC(O)C(O)(C(F)(F)F)C(F)(F)F)c2cc(F)cc(OC(F)(F)C(F)F)c2)ccc1F (stereo partly specified) | 4.92 | – |
| 58 | 4.52 | 5.48 | 82 | CN(C)C(C(=O)N[C@](Cc1ccccc1)(c1ccc(F)cc1)c1cc(F)cc(C(F)(F)F)c1)C(O)(C(F)(F)F)C(F)(F)F (stereo partly specified) | 4.80 | – |
| – | – | – | – | CCOC(=O)N1c2ccc(C(F)(F)F)cc2[C@@H](N(Cc2cc(C(F)(F)F)cc(C(F)(F)F)c2)C(=O)OC)C[C@H]1CC | – | inhibition (Mus musculus [12]): Active |
